Measurements of several laboratories.
Lines come from different studies, so protocols differ.

SMILES | target | effect on | action | method | tested at | quantity | result
Cn1cc(-c2cccc(N3CCc4c(sc5c4CC(C)(C)C5)C3=O)c2CO)cc(Nc2ccncn2)c1=O | Serine/threonine-protein kinase mTOR (MTOR, Homo sapiens, UniProt P42345) | enzyme activity | inhibitor |  | 1 µM | inhibition | -4%
COc1ncccc1-c1cnn2ccc(N3CCN(C(=O)OC(C)C)CC3)nc12 | Ribosomal protein S6 kinase alpha-2, C-terminal kinase domain (RPS6KA2, Homo sapiens, UniProt Q15349) | binding |  | competition with immobilised ligand | 1 µM | remaining binding | 83%
O=C(Nc1cccnn1)N1CCN([C@@H]2CCOc3cc(C(F)(F)F)ccc32)CC1 | Melanocortin receptor 3 (MC3R, Homo sapiens, UniProt P41968) | cell-free assay |  |  | 20 µM | inhibition | 13%
CCN(CC)CCCC[C@H](NC(=O)[C@H](CC(C)C)NC(=O)[C@H](C)NC(=O)[C@H](Cc1ccccc1)NC(=O)c1ccc(C(C)(C)C)cc1)C(=O)N[C@@H](CO)C(=O)OC | Nucleosome-remodeling factor subunit BPTF (BPTF, Homo sapiens, UniProt Q12830) | thermal stability |  | DSF | 25 µM | ΔTm | 0 °C
Cn1cc(-c2cc(F)cc(N3CCn4c(cc5c4CCCC5)C3=O)c2CO)cc(Nc2ccc(N3CCN(C4COC4)CC3)cn2)c1=O | PAS domain-containing serine/threonine-protein kinase (PASK, Homo sapiens, UniProt Q96RG2) | enzyme activity | inhibitor |  | 0.1 µM | inhibition | -1%
Nc1ncc(-c2nc(N3CCOCC3)nc(N3CCOCC3)n2)c(C(F)F)n1 | Microtubule-associated serine/threonine-protein kinase 1 (MAST1, Homo sapiens, UniProt Q9Y2H9) | binding |  | competition with immobilised ligand | 10 µM | remaining binding | 90%
C#Cc1n[nH]c2c(-c3cn(C(C)c4ccccn4)c(=O)[nH]c3=O)cc(F)cc12 (stereo not drawn) | Proto-oncogene tyrosine-protein kinase ROS (ROS1, Homo sapiens, UniProt P08922) | enzyme activity | inhibitor |  | 1 µM | inhibition | 1.4%
Cc1nn(C)cc1-c1nc2c(N3CCN(Cc4ccc(Cl)cc4)CC3)c(Cl)cnc2[nH]1 | Serine/threonine-protein kinase Nek5 (NEK5, Homo sapiens, UniProt Q6P3R8) | binding |  | competition with immobilised ligand | 1 µM | remaining binding | 23%
Nc1ccc(-c2nsc(=O)o2)cc1 | Proteasome Macropain subunit MB1 (PSMB5, Homo sapiens, UniProt P28074) | enzyme activity | inhibitor |  |  | kinact/KI | 8.6 M⁻¹ s⁻¹
